Measurements from article PMC3913000 (Nature chemical biology, 2013).
“Also recorded” adds a separate entry of the source.

Tests used:
[1] = test system: IgE^dansyl; assay: Fluorescence quenching assay, hapten binding to IgE^dansyl; conditions: dansyl-IgE^dansyl versus NF-IgE^DNP
Summary of the method: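 Monovalent hapten titrated into 10 nM IgE in PBS. Binding read as quenching of IgE tryptophan fluorescence at 335 nm, which occurs only when hapten and IgE are in proximity (<10 nm). Monovalent binding constants were derived from the quenching. At least triplicate.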

[2] = biological target: IgE; conditions: read-out: Kd for IgE (nucleotide-binding site ligand); cited from earlier work
[3] = test system: RBL cells; assay: Inhibition of allergen-induced RBL mast cell degranulation; type: cell-based, rat; conditions: equimolar IgE^DNP and IgE^dansyl; 500 nM HtTA [dansyl2NF2]

| difference in affinity between dansyl-IgE^dansyl and NF-IgE^DNP pairs [1] [fold] | Compound | Kd [2] [µM] | inhibition of HtTA [dansyl2NF2]-induced degranulation [3] |
| --- | --- | --- | --- |
| 760 | dansyl |  |  |
|  | O=C(O)CCCc1c[nH]c2ccccc12 [IBA, indole-3-butyric acid] | 4.5 ± 0.6 | did not inhibit degranulation; also recorded: no inhibition of mast cell degranulation was observed |
